From PubChem
SR-BI uptake up: SR-BI HDL lipid transfer activation; CHO ldlA[mSR-BI] cells, DiI-HDL uptake fluorescence, 3 h; 100 = double the neutral-control signal; activation, % at 12.5 µM; actives 0.096% (n = 320,000); AID 504775;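 active = mean replicate activation of at least 60% and every replicate at or above 60%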;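 note: 0% = median plate neutral-control signal and 100% = twice that signal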
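Test system: SR-BI-overexpressing, LDLR-lacking CHO cells. Measured by: DiI fluorescence, bottom read. Medium: Ham's F12 with 0.5% BSA, HEPES 25 mM, pH 7.4. Timing: 3 h uptake period with compound, 37 °C.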
SR-BI HDL uptake: mouse SR-BI HDL lipid transfer inhibition; AID 488896; actives 0.96% (n = 320,000); ldlA[mSR-BI] CHO cells, DiI-HDL uptake fluorescence, 3 h; inhibition, % at 12.5 µM; Q61009;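 active = mean replicate inhibition of at least 70% and a set share of replicates each scoring 70 or more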;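 note: 0% = median of neutral control wells and 100% = median of positive control wells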
Target sequence (Q61009 whole entry, looked up): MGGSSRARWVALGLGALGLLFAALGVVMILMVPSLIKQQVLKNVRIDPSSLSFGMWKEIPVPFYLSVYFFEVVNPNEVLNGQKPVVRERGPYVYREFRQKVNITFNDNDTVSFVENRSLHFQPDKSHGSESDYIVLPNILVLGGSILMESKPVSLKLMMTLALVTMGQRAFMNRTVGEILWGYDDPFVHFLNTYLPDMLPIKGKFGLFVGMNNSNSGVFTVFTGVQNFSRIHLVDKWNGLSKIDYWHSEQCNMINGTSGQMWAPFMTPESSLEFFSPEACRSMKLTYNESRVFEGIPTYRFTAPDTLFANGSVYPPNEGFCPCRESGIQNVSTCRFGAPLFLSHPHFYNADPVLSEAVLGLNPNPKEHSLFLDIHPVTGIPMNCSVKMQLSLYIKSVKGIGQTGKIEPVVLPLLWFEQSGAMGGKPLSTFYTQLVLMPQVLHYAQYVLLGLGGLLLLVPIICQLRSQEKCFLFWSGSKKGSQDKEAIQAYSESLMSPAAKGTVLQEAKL
Vif inh: HIV Vif inhibition | inhibition, % at 7.49 µM | actives 0.35% (n = 340,000) | HEK293T cells, Vif self-association by quenched fluorescence, imaging, 24 h; in the data active = inhibition above about 50%, passing the limit was not always enough
PKA-R1A act: activates the PKA-R1A holoenzyme complex; P00514+P68181; PKA-R1A dissociation, Cy5-IP20 fluorescence polarization; scaled: DMSO 0%, 113 µM cGMP 100%; activation, % at 11.4 µM; actives 0.083% (n = 340,000);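 active = percent activation above the mean of all tested compounds plus 3 SD, cut at about 19% in these data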;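 note: higher means more PKAc released from R1A so a rise in polarization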
PKA-R2B activ: activates the human PKA-R2B holoenzyme complex; PKA-R2B holoenzyme dissociation, Cy5-IP20 fluorescence polarization; R2B truncated from residue 108, S112A mutant; 0% DMSO only, 100% 113 µM cGMP; actives 0.079% (n = 340,000); activation, % at 11.4 µM;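 active = activation above a cutoff set at the mean over all compounds plus 3 SD, cut at about 18% in these data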;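 note: higher means more holoenzyme dissociation and a rise in polarization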
Numbers without * were called inactive. Hits are enriched below; roughly 1.4% of the tested compounds scored in any of these assays.

`COc1cc2c(cc1NC(=S)Nc1cccc(C(F)(F)F)c1)oc1ccccc12` gave SR-BI uptake up -75, SR-BI HDL uptake 75*, Vif inh 1, PKA-R1A act -4 and PKA-R2B activ 7.
Screening CSc1cccc(NC(=O)CCn2c(=O)c3cccn3c3cccnc32)c1 returned SR-BI uptake up -77, SR-BI HDL uptake 77*, Vif inh -6, PKA-R1A act -21 and PKA-R2B activ -4.
Screening CCNc1ccc(C2(O)C(=O)c3ccccc3C2=O)cc1 returned SR-BI uptake up 39, SR-BI HDL uptake -39, Vif inh -9, PKA-R1A act -5 and PKA-R2B activ -3.
For Cc1cc(N2CCCCC2)n2nc(C)c(-c3ccccc3)c2n1 the results were SR-BI uptake up -52, SR-BI HDL uptake 52, Vif inh -7, PKA-R1A act -3 and PKA-R2B activ 3.
`O=c1c2c3nc4ccccc4nc3n(/N=C/c3ccco3)c2ncn1CCC1=CCCCC1` gave SR-BI uptake up 67*, SR-BI HDL uptake -67, Vif inh -3, PKA-R1A act -6 and PKA-R2B activ 1.
Screening CC(C)c1ccc(Nc2nnns2)cc1 returned SR-BI uptake up 10, SR-BI HDL uptake -10, Vif inh 11, PKA-R1A act -5 and PKA-R2B activ -4.
COC(=O)C1OC(OC2CC[C@]3(C)C(CC[C@@]4(C)[C@@H]3CC=C3[C@@H]5CC(C)(C)CC[C@]5(C(=O)OC5OC(CO)C(O)C(O)C5O)CC[C@]34C)C2(C)C)C(O)C(O)C1O[C@H]1OCC(O)C(O)C1O (some centres undefined) was read as SR-BI uptake up 119*, SR-BI HDL uptake -119, Vif inh 4, PKA-R1A act 6 and PKA-R2B activ -2.
For O=C1CCN(CCCN2CCC(=O)NC2=S)C(=S)N1 the results were PKA-R1A act 13 and PKA-R2B activ -10.
`O=C(NCc1ccccn1)c1ccc(Cl)c(NC2=NC3CS(=O)(=O)CC3S2)c1` (centres undefined) gave SR-BI uptake up -2, SR-BI HDL uptake 2, Vif inh 21, PKA-R1A act -4 and PKA-R2B activ 6.
`COc1ccc(NC(=O)C2(C)Cc3c(-c4cccc(C(N)=O)c4)ccnc3O2)cc1OC` (centres undefined) gave Vif inh 1.
For COc1cc(OC)cc(C(=O)NC(C)CNc2ccc(Cl)cc2[N+](=O)[O-])c1 (centres undefined) the results were SR-BI uptake up -79, SR-BI HDL uptake 79*, Vif inh -6, PKA-R1A act 8 and PKA-R2B activ -9.
Screening Cn1c(=O)n(C)c2cc(NC(=O)c3ccccc3[N+](=O)[O-])c(Br)cc21 returned SR-BI uptake up -4, SR-BI HDL uptake 4, Vif inh -2, PKA-R1A act -4 and PKA-R2B activ -3.
Screening COCCn1c(=NC(=O)/C=C/c2ccccc2)sc2cc(NC(C)=O)ccc21 returned SR-BI uptake up -88, SR-BI HDL uptake 88*, Vif inh 0, PKA-R1A act 7 and PKA-R2B activ -3.
Screening COc1cc(OC)c2cc(C(=O)N/N=C/c3cccc(OC)c3O)[nH]c2c1 returned SR-BI uptake up -121, SR-BI HDL uptake 121*, Vif inh -9, PKA-R1A act -8 and PKA-R2B activ 4.
Screening COc1ccc(O)c(C(=O)c2coc(=N)c(C(=O)Nc3ccc(SC(F)F)cc3)c2)c1 returned SR-BI uptake up -76, SR-BI HDL uptake 76*, Vif inh -12, PKA-R1A act -2 and PKA-R2B activ -2.
CC(OC(=O)C1CCN(S(=O)(=O)c2ccc(Cl)cc2)CC1)C(=O)NC1CCCCC1C (centres undefined) was read as SR-BI uptake up 20, SR-BI HDL uptake -20, PKA-R1A act -17 and PKA-R2B activ 3.
`CCCC(=O)Nc1c(-c2ccccc2)c(=O)c(C)nn1-c1ccc(C)cc1` gave SR-BI uptake up 315*, SR-BI HDL uptake -315, Vif inh -11, PKA-R1A act 3 and PKA-R2B activ 8.
Screening COc1cc2c(cc1NC(=O)Nc1ccccc1)oc1ccccc12 returned SR-BI uptake up -89, SR-BI HDL uptake 89*, Vif inh -9, PKA-R1A act -13 and PKA-R2B activ -2.
NS(=O)(=O)c1cccc(NC(=O)COC(=O)CCCc2c[nH]c3ccccc23)c1 was read as SR-BI uptake up -15, SR-BI HDL uptake 15, Vif inh -4, PKA-R1A act -7 and PKA-R2B activ -11.
`COc1cccc(NC(=O)N(C)C[C@H]2OCc3cnnn3CCCC(=O)N([C@H](C)CO)C[C@@H]2C)c1` gave Vif inh -5, PKA-R1A act -3 and PKA-R2B activ -8.
CCOc1ccc(S(=O)(=O)N2CCN(C(=O)c3ccc(C)c(S(=O)(=O)N4CCOCC4)c3)CC2)cc1 was read as SR-BI uptake up -4, SR-BI HDL uptake 4, Vif inh -3, PKA-R1A act 10 and PKA-R2B activ 2.
`CSc1sccc1/C=C(/C#N)C(=O)c1ccco1` gave SR-BI uptake up 9, SR-BI HDL uptake -9, Vif inh 151*, PKA-R1A act -4 and PKA-R2B activ -12.
Screening CCOc1ccccc1NC(=O)c1ccc2[nH]c(C)c(C)c2c1 returned Vif inh 27, PKA-R1A act 9 and PKA-R2B activ 2.
`CCOc1ccc(-n2cnc3sc(C)c(C)c3c2=O)cc1` gave SR-BI uptake up -71, SR-BI HDL uptake 71*, Vif inh -5, PKA-R1A act -4 and PKA-R2B activ 10.
CCOc1cc(C(=O)NCc2ccccc2)ccc1OCC(=O)N1CCOCC1 was read as SR-BI uptake up 7, SR-BI HDL uptake -7, Vif inh 11, PKA-R1A act 10 and PKA-R2B activ 0.
Screening O=C(O)C1C=CC(C(=O)O)c2ccccc21 (centres undefined) returned Vif inh 4, PKA-R1A act -6 and PKA-R2B activ 0.
O=C(NCCN1CCN(C(=O)c2ccc(Br)cc2)CC1)c1ccc(Br)cc1 was read as SR-BI uptake up -71, SR-BI HDL uptake 71*, Vif inh -4, PKA-R1A act -8 and PKA-R2B activ 3.
Screening Cc1ccc(C)c(Cn2c(O)c(N=NC(=S)Nc3ccccc3F)c3ccccc32)c1 returned SR-BI uptake up -84, SR-BI HDL uptake 84*, Vif inh 21, PKA-R1A act -7 and PKA-R2B activ -8.
Screening CCn1c(SCC(=O)Nc2nccs2)nnc1-c1cc2cccc(OC)c2o1 returned SR-BI uptake up 6, SR-BI HDL uptake -6, Vif inh 1, PKA-R1A act -1 and PKA-R2B activ -2.
